Most compounds without a hit are left out; they make up all but 4.1% or so of the library.
KCNK3 inh: human KCNK3 channel inhibitors, primary screen, CHO cells, FluxOR thallium flux, B-score; B-score at 10 µM; 340,000 tested, 0.84% active; Potassium channel subfamily K member 3 (Homo sapiens), O14649; FluxOR fluorescence; hits give low values;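 active means B-score under library mean minus 4 SD, starting fluorescence ratio at most library mean plus 5 SD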;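 further: more negative B-score means stronger inhibition of thallium flux through KCNK3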
KCNQ1 block: inhibitors of human KCNQ1 channel, primary screen, cell-based, thallium flux, high-throughput; Potassium voltage-gated channel subfamily KQT member 1 (Homo sapiens), P51787; CHO-K1 KCNQ1, FluxOR thallium flux fluorescence; hits give high values; B-score at 10 µM; 310,000 tested, 1.3% active; AID 2642, 2010;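 active means compounds whose thallium flux B-score, printed positive for inhibition, exceeds three library SD while starting fluorescence stays within three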;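 further: channel opened by potassium depolarization with thallium stimulus after 20 min compound exposure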
Target sequence (P51787 whole entry, looked up): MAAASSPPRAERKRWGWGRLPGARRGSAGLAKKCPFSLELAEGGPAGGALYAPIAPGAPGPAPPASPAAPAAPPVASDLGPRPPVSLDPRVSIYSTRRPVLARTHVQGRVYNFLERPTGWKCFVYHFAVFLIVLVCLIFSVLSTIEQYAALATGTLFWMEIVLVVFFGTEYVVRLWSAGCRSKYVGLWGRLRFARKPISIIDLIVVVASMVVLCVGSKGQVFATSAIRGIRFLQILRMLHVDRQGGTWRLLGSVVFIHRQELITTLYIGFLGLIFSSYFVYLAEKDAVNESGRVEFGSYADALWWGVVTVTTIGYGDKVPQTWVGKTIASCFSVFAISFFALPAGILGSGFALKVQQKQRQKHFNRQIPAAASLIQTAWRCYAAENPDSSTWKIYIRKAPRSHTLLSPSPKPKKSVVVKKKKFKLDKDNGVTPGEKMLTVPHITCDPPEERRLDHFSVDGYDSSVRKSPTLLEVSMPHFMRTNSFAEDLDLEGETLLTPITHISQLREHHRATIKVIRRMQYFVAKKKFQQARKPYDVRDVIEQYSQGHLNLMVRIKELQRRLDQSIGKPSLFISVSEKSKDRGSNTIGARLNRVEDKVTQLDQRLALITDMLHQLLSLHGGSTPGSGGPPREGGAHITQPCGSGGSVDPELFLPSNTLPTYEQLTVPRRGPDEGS
KCNK9 inh: KCNK9 potassium channel inhibitors, primary screen, HEK293 cells, thallium flux. Potassium channel subfamily K member 9 (Homo sapiens), Q9NPC2. FluxOR thallium flux fluorescence; hits give low values. B-score at 10 µM. 310,000 tested, 1.2% active;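 active means ratio B-score over 3 SD below the library mean, with starting fluorescence within 5 SD of its mean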;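 further: negative B-score means less thallium flux so channel inhibition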
KCNQ1 act: potentiators or activators of KCNQ1 channel, primary screen, cell-based, thallium flux, high-throughput; Potassium voltage-gated channel subfamily KQT member 1 (Homo sapiens), P51787; CHO-K1 KCNQ1, thallium flux FluxOR fluorescence; hits give high values; B-score at 10 µM; 310,000 tested, 0.35% active;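 active means fluorescence ratio B-score, a plate-corrected score, at least three library SD, with initial intensity B-score within 5 SD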
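Test system: CHO-K1 cells stably expressing KCNQ1 / Medium: assay buffer / Also added: depolarizing K+/Tl+ stimulus, K2SO4 and Tl2SO4 each 12.5 mM in 5x stock / Incubation: 90 min dye loading and 20 min compound exposure, both at room temperature / Signal: thallium influx via FluxOR fluorescence, kinetic imaging / Evaluation: B score of baseline-normalized fluorescence ratio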
KCC2 mod: KCC2 cotransporter modulators, thallium flux, primary screen, cell-based, HEK293 KCC2, FluoZin-2 fluorescence, MLSMR. Solute carrier family 12 member 5 (Homo sapiens), Q9H2X9. KCC2 cells, thallium flux FluoZin-2 fluorescence. B-score of Tl+ flux slope (higher = more flux/activation; lower = inhibition) at 10 µM. 190,000 tested, 2.2% active;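 active means thallium flux slope and its plate-corrected score both differing from the plate sample mean at a set confidence after two filtering rounds, in either direction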;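 further: slope of fluorescence scaled to starting intensity during 10 to 20 s after thallium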
hERG rescue: hERG rescue from dofetilide block, primary screen, cell-based, CHO-hERG, FluxOR thallium flux, dofetilide IC70; AID 1511, 2009; dofetilide IC70 present; activation (rescue from dofetilide block), less the hit threshold, % at 10 µM; Voltage-gated inwardly rectifying potassium channel KCNH2 (Homo sapiens), Q12809; 310,000 tested, 0.51% active;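 active means activation above the mean of controls blocked by dofetilide plus 5 SD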;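 further: thallium influx through hERG after potassium depolarization seen as dye fluorescence rise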
A number is an active result; 0 = inactive; - = no result given.

SMILES | KCNK3 inh | KCNQ1 block | KCNK9 inh | KCNQ1 act | KCC2 mod | hERG rescue
CCCN(CC(=O)Nc1cccc(S(N)(=O)=O)c1)CC(=O)Nc1ccc(F)c(F)c1F | 0 | 0 | 0 | 0 | 0 | 0
C=CCNC(=S)N1CCC(C(=O)c2ccc(F)cc2)CC1 | 0 | 0 | 0 | 0 | - | 0
O=S(=O)(Nc1cccc2nsnc12)c1ccccc1 | 0 | 0 | 0 | 0 | 0 | 0
Cc1c(NC(=O)Nc2ccc(Cl)c(Cl)c2)sc(=S)n1C | 0 | 8 | 0 | 0 | 0 | 0
N#C/C(=N\Nc1cccc(F)c1)C(=O)C1CC1 | 0 | 6 | 0 | 0 | 0 | 0
O=C(NN=C1c2ccccc2-c2ccccc21)c1cccc(Br)c1 | 0 | 0 | 0 | 18 | 60 | 46
O=C(CC1C(=O)NCCN1Cc1c(F)cccc1Cl)NCCCn1ccnc1 (centres undefined) | 0 | 0 | 0 | 0 | 0 | 0
COC(=O)C1=CN(Cc2ccc(OC)cc2)C=C(C(=O)OC)C1c1cccs1 | 0 | 0 | -6.7 | 0 | 0 | 0
O=S(=O)(c1ccc(Br)cc1)n1c(Cc2ccccc2)nc2ccccc21 | 0 | 0 | 0 | 0 | 0 | 0
CCCN1CCC(=O)N(CCSc2ccc(C)cc2)CC1 | 0 | 0 | 0 | 0 | 0 | 0
COc1ccc(Cc2nnc(SCC(=O)Nc3cc(Cl)ccc3OC)[nH]c2=O)cc1 | 0 | 0 | 0 | 0 | - | 0
CCc1ccc(-c2nc(SCC(=O)N3CCOCC3)n[nH]2)cc1 | 0 | 0 | 0 | 0 | 0 | 10
COCCn1nnnc1C(C(C)C)N(Cc1ccccc1)Cc1cc2cc(OC)ccc2[nH]c1=O (centres undefined) | 0 | - | - | - | 0 | -
O=c1nc(/C=C/c2ccc(-c3ccc(F)cc3)o2)cc(C(F)(F)F)[nH]1 | - | 11 | 0 | 0 | 0 | 0
C=C(C)CNC(=S)N/N=C(\C)c1ccc(Cl)s1 | 0 | 0 | 0 | 0 | 13 | 0
COC(=O)c1ccccc1S(=O)(=O)N1CCn2cccc2C1C (centres undefined) | 0 | 0 | 0 | 0 | 0 | 35
Oc1cccc(Nc2nc(NCC3CCCO3)c3ccccc3n2)c1 (centres undefined) | 0 | 9 | 0 | 0 | - | 0
O=C(N1CCN(c2ccccn2)CC1)N1c2ccccc2Sc2ccccc21 | 0 | 0 | -7.6 | 0 | 0 | 0
COC(=O)c1cc(NC(=O)c2cccc(C(F)(F)F)c2)c(=O)oc1C/C=N/OCc1cccc(Cl)c1Cl | -11.1 | 0 | 0 | 0 | 0 | 0
CCCCCCCCNC(C)C(O)c1ccc(SC(C)C)cc1 (centres undefined) | 0 | 6 | 0 | 0 | 0 | 0
COc1ccc2c(c1)c(C(=O)N/N=C/c1ccc(OC)c(OC)c1)c(C)n2C | 0 | 0 | 0 | 0 | 0 | 0
CCOCCCn1c(SCC(=O)Nc2cc(C(C)(C)C)nn2-c2ccccc2)nc2ccccc2c1=O | 0 | 0 | -7.3 | 0 | 0 | 0
Oc1ccccc1CN1CCCN(Cc2ccccc2O)C1 | 0 | 0 | 0 | 0 | 0 | 5.0
COC(=O)c1cc(OC)c(OC)cc1NC(=S)Nc1cc(Cl)ccc1OC | 0 | 0 | 0 | 0 | 0 | 0
COc1ccc(OC)c(C2=C/C(=C/c3ccccn3)C(=O)O2)c1 | 0 | 0 | -7.6 | 0 | 0 | 0
SMILES | KCNK3 inh | KCNQ1 block | KCNK9 inh | KCNQ1 act | KCC2 mod | hERG rescue
CCc1cc2c(=O)n(CCC(C)C)c(=S)[nH]c2s1 | 0 | 0 | 0 | 35 | 73 | 26
COc1cccc(-c2cc(C(F)(F)F)nc(N3CCC(C)CC3)n2)c1 | 0 | 0 | 0 | 0 | - | 5.1
COC(=O)c1cn(NC(=O)CC2CCCCC2)c(=O)c2ccccc12 | 0 | 0 | 0 | 0 | 0 | 0
O=C(O)CCCC(=O)NCc1ccccn1 | 0 | 0 | 0 | 0 | 0 | 0
COc1ccc(CCNC(=O)c2cc(C(=O)c3cc(Cl)ccc3O)cn(CCc3ccc(OC)cc3)c2=O)cc1 | 0 | 8 | 0 | 0 | 0 | 0
O=C(COC(=O)CCCc1nc2ccccc2s1)NC(=O)NCc1ccco1 | 0 | 0 | 0 | 0 | 0 | 6.4
O=S(=O)(N=C(NS(=O)(=O)c1ccc(Cl)cc1)c1ccccc1)c1ccc(Cl)cc1 | 0 | - | - | - | - | -
Cc1cc(O)ccc1N/C=C(\C#N)c1nc2ccccc2o1 | 0 | 0 | 0 | 0 | 0 | 0
COc1ccc(NC(=O)CN2C(=O)S/C(=C/c3cccn3-c3ccc(C(=O)O)cc3)C2=O)cc1 | 0 | 0 | 0 | 0 | - | 16
Cc1cccc(NC(=O)c2ccccc2[N+](=O)[O-])n1 | 0 | 0 | 0 | 0 | - | 0
CC(=O)NCCn1c(SCC(=O)c2ccc(Cl)cc2)nc2ccccc2c1=O | 0 | 0 | 0 | 0 | 0 | 0
Cc1cccn(Cc2c(F)cccc2Cl)c1=O | 0 | 0 | 0 | 0 | 0 | 0
O=C(NC(=S)NNC(=O)c1ccco1)c1ccc(Br)cc1 | 0 | 6 | 0 | 0 | - | 0
c1cnc2ccc(C(c3nnnn3C3CCCC3)N3CCSCC3)cc2c1 (centres undefined) | 0 | 0 | 0 | 0 | 0 | 0
O=P(Cc1ccccc1)(c1ccccc1)c1ccccc1 | 0 | 0 | 0 | 0 | 0 | 0
N#Cc1ncn(-c2ccc(Oc3ccccc3)cc2)c1N | 0 | 0 | 0 | 0 | 0 | 0
S=c1[nH]nc(Cc2ccc(Br)cc2)n1/N=C/c1ccc(Cl)cc1 | 0 | 0 | 0 | 0 | 0 | 16.1
COc1ccc(C)cc1-n1c(=O)c2ccccc2c2ccccc2c1=O | 0 | 0 | -8 | 0 | 0 | 0
CCOC(=O)Nc1ccc([N+](=O)[O-])cc1OC | 0 | 0 | 0 | 0 | - | 0
Clc1ccc(-c2csc(N3CCc4ccccc4C3)n2)cc1 | 0 | 0 | 0 | 10 | - | 0
CCc1ccc(C(=O)CSC2=C(C#N)C(c3ccco3)C(C(C)=O)=C(C)N2)cc1 (centres undefined) | - | 0 | -11 | 0 | - | 0
CC1CCN(S(=O)(=O)c2ccc(S(=O)(=O)N3CCC4(CC3)OCCO4)cc2)CC1 | 0 | 0 | 0 | 0 | 0 | 0
Cc1cc(C)c2c(=N)c3ccccc3n(CCCCCCCCn3c4ccccc4c(=N)c4c(C)cc(C)nc43)c2n1 | -10.4 | - | - | - | - | -
CCn1c(SCC(=O)Nc2nc3ccc(C)cc3s2)nc2c(c1=O)SC(C)C2 (centres undefined) | -11 | 0 | 0 | 0 | 0 | 0
COC(=O)Nc1cccn(Cc2c(Cl)cccc2Cl)c1=O | 0 | 0 | 0 | 0 | 0 | 0
CCOC(=O)CSc1nc2cc3c(cc2cc1CC)OCCO3 | 0 | 0 | 0 | 0 | 0 | 0
COc1cccc(OCCOc2ccc(/C=C3\C(=N)N4N=C(S(C)(=O)=O)SC4=NC3=O)cc2OC)c1 | 0 | 0 | 0 | 0 | - | 0

Screening data as filed in PubChem BioAssay.
